Source: ChEMBL document CHEMBL3621052, “Small cyclic agonists of iron regulatory hormone hepcidin” (Bioorg Med Chem Lett, 2015)
The source made the active and inactive calls. The calls are words filed in the database; no cut-off is given here. Starred links: 1 amine or outer side, 2 acyl side, 3 side chain; linkers in the order of their positions; H or OH if unused. Positions of bridges follow the written chain, without caps; N, C: chain ends. Residues, ends and D or L forms follow the SMILES beside them. *: point of attachment. Propanoyl(3,3-Ph2) = O=C(CC(c1ccccc1)c1ccccc1)*; X1 = CCCCCCCCCCCCCCCC(=O)NCCOCCOCCN*; mXylylene = c1cc(C[*:1])cc(C[*:2])c1

Assays:
[1] = Half life in cynomolgus monkey; type: ADME, organism-based, Macaca fascicularis; conditions: in vivo
Ferroportin = target: T1, Ferroportin (Homo sapiens, UniProt Q9NP59); assay: Agonist activity at GFP-fused human FPN transfected in HEK293 cells assessed as protein degradation after 24 hrs by flow cytometric analysis; type: cell-based
T1 sequence (Q9NP59 whole entry): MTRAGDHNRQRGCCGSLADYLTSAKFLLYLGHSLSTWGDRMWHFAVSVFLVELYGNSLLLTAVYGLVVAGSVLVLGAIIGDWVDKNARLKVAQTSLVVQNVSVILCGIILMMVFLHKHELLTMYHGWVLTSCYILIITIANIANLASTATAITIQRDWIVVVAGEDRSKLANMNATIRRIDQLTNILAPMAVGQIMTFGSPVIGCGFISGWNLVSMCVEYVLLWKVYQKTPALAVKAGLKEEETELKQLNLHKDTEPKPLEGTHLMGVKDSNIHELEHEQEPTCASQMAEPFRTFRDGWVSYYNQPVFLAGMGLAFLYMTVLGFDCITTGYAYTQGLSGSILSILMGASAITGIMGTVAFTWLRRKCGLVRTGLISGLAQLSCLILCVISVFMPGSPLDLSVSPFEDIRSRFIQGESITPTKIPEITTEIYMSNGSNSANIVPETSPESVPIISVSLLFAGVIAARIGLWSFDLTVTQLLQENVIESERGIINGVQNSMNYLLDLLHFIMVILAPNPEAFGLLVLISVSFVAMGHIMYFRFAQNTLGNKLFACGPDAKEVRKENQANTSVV
Summary of the method: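 HEK293:TREX-Fpn-GFP cells (human ferroportin-GFP, doxycycline-inducible) plated on poly-D-lysine with 20 μM FAC, induced with 500 ng/mL doxycycline for 24 h, washed, then peptide-treated 24 h. Green fluorescence read by flow cytometry at 1 × 10^6 cells/mL, gated against uninduced cells. Activity expressed as fraction of hep25: 1 − [(Fx − Fhep25)/(Funtreated − Fhep25)]. 3–6 independent repeats.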

Mus musculus [2] = assay: Decrease in serum iron level in C57BL/6 mouse at 50 to 100 nmol, sc after 24 hrs by colorimetric analysis; type: functional, organism-based; conditions: in the assay text read “50 to 200 nmol” for “50 to 100 nmol”
Summary of the method: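 C57BL/6 mice on NIH 31 diet (iron 336 mg/kg) received 50, 100 or 200 nmoles peptide in 100 μL PBS sc, or PBS alone. Killed at 24 h, serum from cardiac puncture. Serum iron measured by microplate colorimetric assay using 50 μL serum. Reported as % decrease versus mean of PBS-injected mice.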

Mus musculus [3] = assay: Decrease in serum iron level in C57BL/6 mouse at 50 to 200 nmol, sc after 24 hrs by colorimetric analysis; type: functional, organism-based
Summary of the method: (§1)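 C57BL/6 mice on NIH 31 diet (iron 336 mg/kg). Single subcutaneous injection of 50, 100 or 200 nmoles peptide in 100 μL PBS; controls received PBS alone. Killed at 24 h, serum from cardiac blood. Serum iron by colorimetric assay (microplate, 50 μL serum). Percent decrease versus mean of PBS-injected mice.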

Plasma = assay: Metabolic stability in mouse plasma at 25 uM by LC/MS analysis; type: ADME, cell-free
Summary of the method: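 Peptide from 10 mM DMSO stock added to fresh mouse plasma (final 25 μM), incubated at 37 °C. Samples (10 μL) taken at time-points and diluted into DMSO/ACN 1:1 with 0.1% TFA. Centrifuged 13000 rpm, 10 min. Supernatant analysed by triple-quadrupole LC/MS with NM4A-Me peptide as internal standard.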

Mus musculus [4] = assay: Decrease in serum iron level in C57BL/6 mouse at 50 nmol, sc after 24 hrs by colorimetric analysis; type: functional, organism-based; summary of the method: as §1

## CC[C@H](C)[C@@H]1NC(=O)[C@@H](NC(=O)[C@@H](NC(=O)[C@@H]2CCCN2C(=O)[C@H](Cc2ccccc2)NC(=O)[C@H](Cc2c[nH]cn2)NC(=O)[C@@H](NC(=O)[C@@H](N)CC(=O)O)[C@@H](C)O)[C@@H](C)CC)CSSC[C@@H](C(=O)N[C@@H](CCCCN)C(=O)N[C@H](C(=O)O)[C@@H](C)O)NC(=O)[C@@H]2CSSC[C@@H]3NC(=O)[C@@H]4CSSC[C@H](NC(=O)[C@H](Cc5ccccc5)NC1=O)C(=O)N[C@@H](CSSC[C@H](NC(=O)[C@H](CCCCN)NC(=O)[C@H](CO)NC(=O)[C@H](CCCNC(=N)N)NC(=O)[C@H](Cc1c[nH]cn1)NC3=O)C(=O)NCC(=O)N[C@@H](CCSC)C(=O)N2)C(=O)NCC(=O)N4
[1]
  half-life: < 2.5 min

## CCCCCCCCCCCCCCCCNC(=O)CN(CC(N)=O)C(=O)CCCCCNC(=O)[C@@H]1CSCc2cccc(c2)CSC[C@H](NC(C)=O)C(=O)N[C@@H](C(c2ccccc2)c2ccccc2)C(=O)N2CCC[C@H]2C(=O)N[C@@H](CCCNC(=N)N)C(=O)N[C@@H](CS)C(=O)N[C@@H](CCCNC(=N)N)C(=O)N[C@@H](Cc2ccccc2)C(=O)N1
Ferroportin
  EC50: 44.2 nM
Mus musculus [2]
  Activity: inactive

## N=C(N)NCCC[C@@H]1NC(=O)[C@@H](NC(=O)CC(c2ccccc2)c2ccccc2)CSCc2cccc(c2)CSC[C@@H](C(N)=O)NC(=O)[C@H](Cc2ccccc2)NC(=O)[C@H](CCCNC(=N)N)NC(=O)[C@H](CS)NC1=O ({Propanoyl(3,3-Ph2)}-CRCRFC-NH2; linker 1-6 via mXylylene)
Ferroportin
  EC50: 104 nM
Mus musculus [3]
  Activity: inactive

## CCCCCCCCCCCCCCCC(=O)NCCOCCOCCNC(=O)[C@@H]1CSCc2cccc(c2)CSC[C@H](NC(=O)CC(c2ccccc2)c2ccccc2)C(=O)N[C@@H](CCCNC(=N)N)C(=O)N[C@@H](CS)C(=O)N[C@@H](CCCNC(=N)N)C(=O)N[C@@H](Cc2ccccc2)C(=O)N1 ({Propanoyl(3,3-Ph2)}-CRCRFC-X1; linker 1-6 via mXylylene)
Plasma
  Stability: Stable
Ferroportin
  EC50: 52.3 nM
Mus musculus [4]
  Activity: inactive
